# E-selectin induc: E-selectin induction on HUVECs. AID 686992. activation, % at 7.58 µM. hit rate 0.37% among 260,000. P16581. HUVEC E-selectin immunofluorescence imaging; normalized: neutral wells 0, TNF-alpha wells 100;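 active means mean E-selectin-positive cell signal at least 10% of the positive control, reached in at least 60% of replicates, without over 20% cell loss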
# Target sequence (P16581 whole entry, looked up): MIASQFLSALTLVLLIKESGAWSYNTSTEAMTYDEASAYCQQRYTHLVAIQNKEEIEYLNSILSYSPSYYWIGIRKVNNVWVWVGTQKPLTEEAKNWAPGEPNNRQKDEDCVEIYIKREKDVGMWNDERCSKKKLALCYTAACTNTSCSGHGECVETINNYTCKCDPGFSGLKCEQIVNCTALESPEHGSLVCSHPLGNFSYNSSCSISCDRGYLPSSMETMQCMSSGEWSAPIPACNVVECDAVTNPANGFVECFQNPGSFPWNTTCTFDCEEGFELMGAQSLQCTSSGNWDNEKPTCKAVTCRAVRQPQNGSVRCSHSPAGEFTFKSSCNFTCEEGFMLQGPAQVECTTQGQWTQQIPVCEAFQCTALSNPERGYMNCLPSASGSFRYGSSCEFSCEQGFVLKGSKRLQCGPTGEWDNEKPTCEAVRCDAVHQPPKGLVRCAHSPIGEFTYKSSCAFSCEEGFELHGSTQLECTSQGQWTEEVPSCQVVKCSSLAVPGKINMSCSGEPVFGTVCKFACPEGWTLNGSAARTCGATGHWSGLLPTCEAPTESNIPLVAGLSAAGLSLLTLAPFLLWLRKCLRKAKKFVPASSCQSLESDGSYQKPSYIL
#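 Assay system: HUVEC, human umbilical vein endothelial cells / Amount: 3,000 HUVEC/well / Controls: TNF-alpha positive control, DMSO neutral control / Compound dosing: single concentration / Medium: EGM-2 over gelatin coat / Evaluation: percent E-selectin-positive cells / Signal: immunofluorescence imaging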
# FGF22 binding: FGF22 (human) thermal shift binding. recombinant FGF22 thermal shift, SYPRO orange fluorescence; percent of sucrose octasulfate shift, DMSO zero. Q9HCT0. hit rate 1.5% among 340,000. activity (Tm shift, normalised), % at 9.99 µM;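 active means mean Tm shift, scaled 0 neutral to 100 positive control, at about 1.3% or above, every replicate too, limit read from the data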
# FN deposit inh: fibronectin deposition inhibition; inhibition, % at 12.6 µM; AH1F fibroblasts, Alexa488-fibronectin deposition fluorescence, overnight; hit rate 0.086% among 350,000;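 active means mean inhibition across replicates of 30% or more, regardless of how many single replicates reach that level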;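 further: positive control wells lacked labelled fibronectin entirely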
#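 Assay system: AH1F fibroblast monolayer, labelled fibronectin deposition. Amount: 10000 cells per well. Also added: labelled fibronectin 24 nM. Compound: single-point pinned compound. Incubation: cell attachment 1 h, compound and FN exposure overnight. Detection: fluorescence after three HBSS washes, excitation 485 nm, emission 525 nm. Read-out: inhibition of fibronectin deposition signal.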
# SIRT5 block: sirtuin-5 (human) deacylase inhibition; Purified SirT5, succinyl-peptide AMC, trypsin-coupled fluorescence; hit rate 1.1% among 330,000; inhibition, % at 15 µM; Q9NXA8; AID 652115; in the data active means inhibition above about 15%
# C2C12 statin: protects C2C12 myotubes from simvastatin toxicity. rescue of ATP level, % at 7.49 µM. ATP luminescence, 48 h; scaled: DMSO 0, geranylgeraniol control 100. hit rate 0.78% among 330,000;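 active means mean ATP rescue above about 67%, or every replicate alone reaching that limit, limit read from the data, passing the limit was not always enough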;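 further: myotubes were challenged with 10 µM simvastatin during compound exposure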
# rRNA inh HTS: selective bacterial rRNA inhibition in E. coli | E. coli WT GFP vs humanized-ribosome RFP mutants, fluorescence, 24 h; stronger effect = lower value; DMSO median 0, no signal -100 | GFP signal change (wild-type ribosome), % (no concentration beside the values) | hit rate 1.6% among 350,000;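 active means significant combined selectivity score with lowered wild-type GFP, culture density cut under 30%, mutant RFP and density less affected; inactive means any of these conditions unmet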
# The depositor's hits bear a star; / = no result shown. Rows were chosen to be rich in hits. Some 4% of all compounds tested hit in one or more screens of this group.
SMILES,E-selectin induc,FGF22 binding,FN deposit inh,SIRT5 block,C2C12 statin,rRNA inh HTS
COc1ccc(C#Cc2ccc3c(c2)O[C@@H](CN(C)C(C)=O)[C@H](C)CN([C@H](C)CO)S3(=O)=O)cc1,0.2,0.0,-5.4,2.2,25.5,-2.3
COc1cccc(/C=N/NC(=O)CCn2nnc3ccccc32)c1,/,43.5*,-6.6,-0.8,3.9,3.7
C[C@@H]1CN([C@H](C)CO)C(=O)c2cc(NC(=O)Cc3cn(C)c4ccccc34)ccc2O[C@H]1CN(C)Cc1ccc(Cl)c(Cl)c1,50.6*,0.2,/,14.6,37.7,-1.0
C[C@@H]1CN([C@@H](C)CO)S(=O)(=O)c2ccc(Br)cc2O[C@H]1CN(C)CC1CCCC1,1.3,-0.1,-1.1,6.7,-21.1,-11.8
O=C(COC(=O)c1cc(Br)ccc1Cl)NC(=O)NCc1ccccc1,/,44.0*,-12.2,-2.5,/,3.6
Cc1cc(CNC(=O)c2cc(COc3c(F)cccc3F)on2)nn1C,/,43.8*,8.8,1.2,/,-19.3
CC(C)Sc1nc2c(c(=O)[nH]c(=O)n2C)n1Cc1ccc(Cl)cc1,/,/,/,/,149.4*,/
OCCNC(=S)Nc1ccc(Cl)c(Cl)c1,/,1.4*,-0.1,0.0,/,-16.7
CCN(CC)S(=O)(=O)c1cc(NC(=O)CN2C(=O)NC3(CCCc4ccccc43)C2=O)ccc1C (configuration not stated),/,0.0,7.2,-0.5,/,-25.4
COc1ccccc1-c1cc(C(F)(F)F)nc(S(=O)(=O)CCCC(=O)NCc2ccc(F)cc2)n1,-0.3,1.4*,-4.7,-4.5,/,14.9
CCC(=O)Nc1nc(C)c(-c2csc(Nc3cccc(C(=O)O)c3)n2)s1,0.7,1.1,-7.5,1.7,/,/
COc1cc(/C=C2\SC(=O)N(c3cccc(Cl)c3)C2=O)cc([N+](=O)[O-])c1O,/,0.1,-8.7,-0.5,/,-33.3*
CNS(=O)(=O)c1cccc(C(=O)OCC(=O)c2c(N)n(Cc3ccccc3)c(=O)n(C)c2=O)c1,/,0.0,7.5,0.2,-1.7,-26.0*
COc1cccc(NC(=O)C(=O)N/N=C/c2cc(C)n(-c3ccc(Cl)c(Cl)c3)c2C)c1,/,0.4,/,-4.3,1.1,-17.9*
O=C(C[C@@H]1CC[C@H](NC(=O)c2ccc(F)cc2)[C@@H](CO)O1)NCc1ccncn1,0.1,0.2,/,-1.0,-2.7,2.6
CC=Cc1ccc2n(c1=O)C[C@H]1[C@H](CO)[C@@H](C(=O)NCCC)[C@@H]2N1C(=O)c1ccccc1 (mixture of isomers),0.2,0.0,/,-10.2,-8.9,0.3
CCOC(=O)c1sc(N(Cc2ccccc2)C(=O)CCl)nc1C,1.5,-0.4,3.3,2.2,/,0.4
O=C(NCc1ccccn1)c1ccc(COc2ccc(Cl)cc2)o1,/,/,/,/,17.4,/
Nc1ccccc1SCC(=O)N1CCc2ccccc21,/,/,/,/,10.7,/
CCC(c1ccccc1)C(CC)c1cc(O)c(O)c(O)c1 (configuration not stated),1.0,43.0*,-8.8,7.4,9.0,-26.1*
O=C(NCCc1ccccc1)c1c(F)cccc1F,/,43.0*,-1.8,-1.4,-2.9,20.3
COc1ccccc1C(=O)Nc1ccc2c(c1)C(=O)N(C)C[C@@H](OC)[C@H](C)CN(C)[C@H](C)CO2,0.1,0.0,14.0,3.5,24.6,3.5
CC(C)C(OC(=O)CCC(=O)Nc1nccs1)C(=O)NC1CCCCC1 (configuration not stated),-4.2,0.1,3.6,-0.5,99.4*,17.5
COc1cc(OC)cc(N(C(=O)c2snc(C(N)=O)c2N)C(C(=O)NCC2CCCO2)c2ccc(C)o2)c1 (configuration not stated),44.1*,-0.1,0.6,1.7,10.5,-1.5
S=C(NC1CCCC1)NN1CCOCC1,/,0.1,/,-2.6,/,1.2

# Compound activity as filed in PubChem BioAssay.
